Experimental data as given in ChEMBL document CHEMBL5696442, “Discovery of type II inhibitors of TGFβ-activated kinase 1 (TAK1) and mitogen-activated protein kinase kinase kinase kinase 2 (MAP4K2)” (J Med Chem, 2015).

Key:
[1] = biological target: T1, Mitogen-activated protein kinase 13 (Homo sapiens) (UniProt O15264); assay: Inhibition of p38delta Lys2 labeling site in human Huh-7 cell lysate at 1 uM by KiNativ Profiling analysis relative to control; type: subcellular
T1 sequence (whole entry): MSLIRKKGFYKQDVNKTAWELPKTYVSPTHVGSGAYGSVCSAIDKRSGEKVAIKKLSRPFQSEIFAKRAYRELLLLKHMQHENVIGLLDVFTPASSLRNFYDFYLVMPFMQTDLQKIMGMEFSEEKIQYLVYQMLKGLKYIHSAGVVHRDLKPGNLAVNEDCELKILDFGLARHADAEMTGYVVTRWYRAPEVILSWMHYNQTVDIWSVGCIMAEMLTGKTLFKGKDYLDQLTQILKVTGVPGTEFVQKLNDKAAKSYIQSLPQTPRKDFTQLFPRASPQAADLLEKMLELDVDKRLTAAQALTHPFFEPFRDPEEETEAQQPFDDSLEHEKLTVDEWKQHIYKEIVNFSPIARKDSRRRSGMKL

[2] = biological target: Serine/threonine-protein kinase WNK2 (Homo sapiens) (UniProt Q9Y3S1); assay: Inhibition of Wnk2 Lys2 labeling site in human A-375 cells at 0.5 uM by KiNativ Profiling analysis relative to control; type: cell-based
Sequence of Serine/threonine-protein kinase WNK2 (Homo sapiens) (Q9Y3S1 whole entry): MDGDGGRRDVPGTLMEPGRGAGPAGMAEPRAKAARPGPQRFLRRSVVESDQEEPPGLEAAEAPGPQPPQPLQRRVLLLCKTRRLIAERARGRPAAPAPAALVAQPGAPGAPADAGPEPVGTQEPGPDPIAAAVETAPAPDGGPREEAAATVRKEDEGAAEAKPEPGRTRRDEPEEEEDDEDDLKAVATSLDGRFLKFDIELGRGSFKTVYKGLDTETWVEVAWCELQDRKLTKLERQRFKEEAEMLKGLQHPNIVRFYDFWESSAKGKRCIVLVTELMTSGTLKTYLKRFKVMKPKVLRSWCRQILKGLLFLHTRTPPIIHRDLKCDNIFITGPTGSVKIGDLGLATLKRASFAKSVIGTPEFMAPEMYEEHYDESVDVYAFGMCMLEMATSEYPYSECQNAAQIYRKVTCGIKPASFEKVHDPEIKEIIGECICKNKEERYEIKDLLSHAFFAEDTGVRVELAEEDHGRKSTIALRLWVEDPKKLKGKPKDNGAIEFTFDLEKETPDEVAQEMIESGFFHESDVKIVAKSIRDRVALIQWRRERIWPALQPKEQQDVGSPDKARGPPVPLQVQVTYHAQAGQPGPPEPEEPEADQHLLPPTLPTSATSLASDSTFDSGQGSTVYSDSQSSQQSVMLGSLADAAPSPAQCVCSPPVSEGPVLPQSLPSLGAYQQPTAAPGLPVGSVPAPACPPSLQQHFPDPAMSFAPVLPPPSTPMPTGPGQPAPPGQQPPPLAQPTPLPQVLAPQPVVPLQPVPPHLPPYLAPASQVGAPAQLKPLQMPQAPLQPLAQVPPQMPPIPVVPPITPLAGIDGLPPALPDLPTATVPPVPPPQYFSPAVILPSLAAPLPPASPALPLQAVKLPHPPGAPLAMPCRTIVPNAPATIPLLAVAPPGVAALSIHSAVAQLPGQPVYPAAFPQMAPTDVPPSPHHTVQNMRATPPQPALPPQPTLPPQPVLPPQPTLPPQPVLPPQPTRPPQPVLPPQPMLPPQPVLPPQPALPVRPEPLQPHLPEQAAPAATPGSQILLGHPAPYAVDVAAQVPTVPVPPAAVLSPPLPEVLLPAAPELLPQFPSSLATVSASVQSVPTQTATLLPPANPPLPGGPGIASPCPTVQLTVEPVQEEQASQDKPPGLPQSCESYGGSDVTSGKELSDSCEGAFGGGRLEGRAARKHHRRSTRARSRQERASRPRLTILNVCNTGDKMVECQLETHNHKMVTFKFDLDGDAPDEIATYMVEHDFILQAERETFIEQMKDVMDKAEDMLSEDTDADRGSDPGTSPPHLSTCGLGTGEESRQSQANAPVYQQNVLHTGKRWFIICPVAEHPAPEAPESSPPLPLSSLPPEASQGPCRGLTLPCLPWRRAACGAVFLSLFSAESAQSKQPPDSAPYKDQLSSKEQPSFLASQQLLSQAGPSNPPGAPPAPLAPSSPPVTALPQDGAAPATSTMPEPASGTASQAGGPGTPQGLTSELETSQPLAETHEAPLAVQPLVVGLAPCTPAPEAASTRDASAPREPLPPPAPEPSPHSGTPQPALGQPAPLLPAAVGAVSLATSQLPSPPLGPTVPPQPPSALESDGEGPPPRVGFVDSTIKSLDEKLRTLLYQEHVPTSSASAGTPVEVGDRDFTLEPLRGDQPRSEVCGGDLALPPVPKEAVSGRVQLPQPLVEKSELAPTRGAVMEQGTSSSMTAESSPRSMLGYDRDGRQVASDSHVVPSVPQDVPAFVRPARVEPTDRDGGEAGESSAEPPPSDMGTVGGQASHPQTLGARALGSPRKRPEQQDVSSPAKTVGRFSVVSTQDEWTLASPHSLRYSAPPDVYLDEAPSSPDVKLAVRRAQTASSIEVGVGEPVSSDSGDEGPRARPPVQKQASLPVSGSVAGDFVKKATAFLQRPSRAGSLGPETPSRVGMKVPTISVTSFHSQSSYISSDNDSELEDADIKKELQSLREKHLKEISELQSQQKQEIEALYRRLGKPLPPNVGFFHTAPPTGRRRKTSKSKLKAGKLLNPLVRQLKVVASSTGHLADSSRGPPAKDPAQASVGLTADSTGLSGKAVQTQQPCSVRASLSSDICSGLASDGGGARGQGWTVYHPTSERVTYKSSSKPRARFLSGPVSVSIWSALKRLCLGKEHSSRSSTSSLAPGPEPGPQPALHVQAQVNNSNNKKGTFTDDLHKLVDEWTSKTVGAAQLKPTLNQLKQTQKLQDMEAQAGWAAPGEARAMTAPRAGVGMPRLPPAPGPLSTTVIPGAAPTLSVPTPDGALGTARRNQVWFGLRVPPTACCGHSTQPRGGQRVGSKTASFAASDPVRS

[3] = biological target: T2, Ephrin type-B receptor 4 (Homo sapiens) (UniProt P54760); assay: Inhibition of EphB4 ACT labeling site in human A-375 cells at 5 uM by KiNativ Profiling analysis relative to control; type: cell-based
T2 sequence (whole entry): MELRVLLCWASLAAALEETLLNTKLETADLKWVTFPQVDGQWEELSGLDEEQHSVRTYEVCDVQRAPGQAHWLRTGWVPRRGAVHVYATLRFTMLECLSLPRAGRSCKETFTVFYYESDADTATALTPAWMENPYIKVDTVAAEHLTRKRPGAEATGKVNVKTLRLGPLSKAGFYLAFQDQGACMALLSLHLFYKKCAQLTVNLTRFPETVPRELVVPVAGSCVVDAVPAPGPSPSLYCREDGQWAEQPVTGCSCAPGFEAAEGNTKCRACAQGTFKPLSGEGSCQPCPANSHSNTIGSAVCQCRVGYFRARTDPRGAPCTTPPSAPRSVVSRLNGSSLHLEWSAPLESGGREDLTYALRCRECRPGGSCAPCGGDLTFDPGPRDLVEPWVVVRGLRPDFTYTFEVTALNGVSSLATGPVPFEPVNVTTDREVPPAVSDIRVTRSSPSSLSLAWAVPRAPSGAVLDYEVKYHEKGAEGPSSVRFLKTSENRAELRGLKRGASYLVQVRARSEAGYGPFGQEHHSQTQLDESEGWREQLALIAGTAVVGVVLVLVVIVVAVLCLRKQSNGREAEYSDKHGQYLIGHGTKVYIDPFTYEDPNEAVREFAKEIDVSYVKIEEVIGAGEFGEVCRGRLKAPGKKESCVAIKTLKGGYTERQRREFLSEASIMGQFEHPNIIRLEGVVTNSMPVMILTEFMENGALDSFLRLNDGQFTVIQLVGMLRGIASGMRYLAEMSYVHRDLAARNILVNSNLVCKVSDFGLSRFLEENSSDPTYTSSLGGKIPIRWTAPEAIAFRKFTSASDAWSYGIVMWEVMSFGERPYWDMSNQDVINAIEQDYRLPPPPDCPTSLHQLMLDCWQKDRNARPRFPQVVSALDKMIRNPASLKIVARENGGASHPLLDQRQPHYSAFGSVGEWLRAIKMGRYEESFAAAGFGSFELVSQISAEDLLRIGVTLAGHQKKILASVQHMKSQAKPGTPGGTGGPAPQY
Outline: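 Live A375 melanoma cells were treated with compound at 0.5 or 5 μM, then lysed. Lysates were labeled with a lysine-reactive ATP or ADP-biotin probe. The read-out was protection of each kinase probe-labeling site from labeling, relative to control.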

[4] = biological target: T3, Phosphatidylinositol 4,5-bisphosphate 3-kinase catalytic subunit delta isoform (Homo sapiens) (UniProt O00329); assay: Inhibition of PIK3CD ATP labeling site in human A-375 cells at 0.05 uM by KiNativ Profiling analysis relative to control; type: cell-based
T3 sequence (whole entry): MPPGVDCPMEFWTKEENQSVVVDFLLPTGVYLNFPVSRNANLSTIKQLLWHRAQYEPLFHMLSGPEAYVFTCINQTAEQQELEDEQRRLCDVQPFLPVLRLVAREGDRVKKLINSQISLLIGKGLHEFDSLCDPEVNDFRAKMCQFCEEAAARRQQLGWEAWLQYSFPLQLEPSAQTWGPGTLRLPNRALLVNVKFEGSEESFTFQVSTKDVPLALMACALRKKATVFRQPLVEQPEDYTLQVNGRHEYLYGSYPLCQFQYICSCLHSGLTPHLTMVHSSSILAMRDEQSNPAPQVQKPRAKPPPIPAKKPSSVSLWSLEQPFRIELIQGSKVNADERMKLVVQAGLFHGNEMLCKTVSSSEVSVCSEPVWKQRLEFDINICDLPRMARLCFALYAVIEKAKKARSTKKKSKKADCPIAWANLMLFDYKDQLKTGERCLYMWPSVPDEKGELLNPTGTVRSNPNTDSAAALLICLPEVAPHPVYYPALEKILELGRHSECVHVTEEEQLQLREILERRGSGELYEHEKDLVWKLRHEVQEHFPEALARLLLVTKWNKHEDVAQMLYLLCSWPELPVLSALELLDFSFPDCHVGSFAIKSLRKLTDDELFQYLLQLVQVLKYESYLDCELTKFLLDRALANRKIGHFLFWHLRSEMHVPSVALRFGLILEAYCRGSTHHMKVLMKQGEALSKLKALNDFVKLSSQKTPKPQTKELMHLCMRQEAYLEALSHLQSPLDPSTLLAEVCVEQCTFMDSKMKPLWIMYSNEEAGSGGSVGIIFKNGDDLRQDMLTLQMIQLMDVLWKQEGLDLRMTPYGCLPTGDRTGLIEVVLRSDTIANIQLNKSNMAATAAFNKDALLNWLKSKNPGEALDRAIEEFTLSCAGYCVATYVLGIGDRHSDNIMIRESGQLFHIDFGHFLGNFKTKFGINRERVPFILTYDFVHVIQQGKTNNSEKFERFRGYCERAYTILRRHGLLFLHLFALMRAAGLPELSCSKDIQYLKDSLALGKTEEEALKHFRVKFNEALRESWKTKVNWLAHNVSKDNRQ

[5] = Inhibition of KHS1 Lys1 labeling site in human A-375 cells at 0.05 uM by KiNativ Profiling analysis relative to control; settings: condition cancer
[6] = biological target: Tyrosine-protein kinase Lyn (Homo sapiens, UniProt P07948); assay: Inhibition of LYN Lys1 labeling site in human A-375 cells at 0.5 uM by KiNativ Profiling analysis relative to control; type: cell-based
Sequence of Tyrosine-protein kinase Lyn (P07948 2-512 limits assumed): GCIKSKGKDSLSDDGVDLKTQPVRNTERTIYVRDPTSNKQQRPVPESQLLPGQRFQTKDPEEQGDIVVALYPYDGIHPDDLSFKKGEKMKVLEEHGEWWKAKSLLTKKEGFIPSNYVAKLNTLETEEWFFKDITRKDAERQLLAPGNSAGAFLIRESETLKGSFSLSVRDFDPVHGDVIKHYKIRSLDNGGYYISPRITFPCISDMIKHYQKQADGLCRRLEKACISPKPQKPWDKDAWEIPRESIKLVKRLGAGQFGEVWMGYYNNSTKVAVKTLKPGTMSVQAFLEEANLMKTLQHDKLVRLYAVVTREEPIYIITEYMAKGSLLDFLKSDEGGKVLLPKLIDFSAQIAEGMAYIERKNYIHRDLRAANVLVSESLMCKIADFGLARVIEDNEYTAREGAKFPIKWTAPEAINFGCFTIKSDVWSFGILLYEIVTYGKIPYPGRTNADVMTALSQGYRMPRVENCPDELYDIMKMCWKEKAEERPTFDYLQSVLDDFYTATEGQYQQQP

For `CNc1cc(Oc2cc(C(=O)Nc3cc(-n4cnc(C)c4)cc(C(F)(F)F)c3)ccc2C)ncn1`, the inhibition [1] was 5.5%.

`CNc1cc(Oc2cc(C(=O)Nc3cc(N4CCN(C)CC4)cc(C(F)(F)F)c3)ccc2C)ncn1` showed an inhibition [1] of 12.8%.

In the case of `CCN1CCN(Cc2ccc(NC(=O)c3ccc(C)c(Oc4ccnc5[nH]ccc45)c3)cc2C(F)(F)F)CC1`, the inhibition [2] is reported as -3%, the inhibition [3] is reported as -4.2% and the inhibition [4] is reported as 4.1%. The inhibition at 0.05 µM [5] was 14.9% and the inhibition [6] was 90.5%.

`CCN1CCN(Cc2ccc(NC(=O)c3ccc(C)c(/C=C/c4cnc5[nH]ccc5c4OC)c3)cc2C(F)(F)F)CC1` showed an inhibition [2] of 7.9%, an inhibition [3] greater than 90% and an inhibition [4] of 24.3%. It also gave an inhibition at 0.05 µM [5] of 29.4% and an inhibition [6] greater than 95%.
